In brackets after ≈: the same amount, converted by molar mass.
What was measured:
Type in all cases: functional
Curvularia lunata [1] = assay: Antifungal activity against Curvularia lunata assessed as zone of inhibition at 200 ug/ml after 48 hrs by disc diffusion method; conditions: read-out: DIZ
Procedure, shortened: (§1)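 Fungi were grown on potato dextrose agar at 25 °C for 3 days, and spore suspensions were adjusted to 10⁶ spores/ml. In the disc diffusion test, inoculated plates received 6 mm paper discs moistened with compound in DMSO at 100 or 200 per disc. Plates were incubated at 37 °C, and inhibition zone diameter was read at 48 h. Ketoconazole was the standard.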

Aspergillus niger [2] = assay: Antifungal activity against Aspergillus niger assessed as zone of inhibition at 100 ug/ml after 48 hrs by disc diffusion method; conditions: read-out: DIZ; procedure, shortened: as §1
Aspergillus niger [3] = assay: Antifungal activity against Aspergillus niger assessed as zone of inhibition at 200 ug/ml after 48 hrs by disc diffusion method; conditions: read-out: DIZ; procedure, shortened: as §1
Curvularia lunata [4] = assay: Antifungal activity against Curvularia lunata after 48 hrs by microdilution method
Procedure, shortened: (§2)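 MIC by microdilution susceptibility testing in tubes. Incubation was at 36 °C for 24 h (bacteria) or 48 h (fungi). MIC was recorded as the lowest compound concentration giving no turbidity, i.e. no visible growth. Chloramphenicol was the antibacterial reference and ketoconazole the antifungal standard.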

Curvularia lunata [5] = assay: Antifungal activity against Curvularia lunata assessed as zone of inhibition at 100 ug/ml after 48 hrs by disc diffusion method; conditions: read-out: DIZ; procedure, shortened: as §1
Fusarium solani [6] = assay: Antifungal activity against Fusarium solani assessed as zone of inhibition at 100 ug/ml after 48 hrs by disc diffusion method; conditions: read-out: DIZ; procedure, shortened: as §1
Fusarium solani [7] = assay: Antifungal activity against Fusarium solani assessed as zone of inhibition at 200 ug/ml after 48 hrs by disc diffusion method; conditions: read-out: DIZ; procedure, shortened: as §1
Aspergillus niger [8] = assay: Antifungal activity against Aspergillus niger after 48 hrs by microdilution method; procedure, shortened: as §2
Fusarium solani [9] = assay: Antifungal activity against Fusarium solani after 48 hrs by microdilution method; procedure, shortened: as §2
Klebsiella pneumoniae [10] = assay: Antibacterial activity against Klebsiella pneumoniae assessed as zone of inhibition at 200 ug/ml after 24 hrs by disc diffusion method; conditions: read-out: DIZ
Procedure, shortened: (§3)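 Agar disc diffusion on nutrient agar plates pre-inoculated separately with each bacterium. Sterile 6 mm paper discs were moistened with compound solution in DMSO at 100 or 200 per disc and placed on the plates. Plates were incubated at 37 °C, and growth-inhibition zone diameter was measured after 24 h. Chloramphenicol served as the reference drug.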

Bacillus subtilis [11] = assay: Antibacterial activity against Bacillus subtilis assessed as zone of inhibition at 200 ug/ml after 24 hrs by disc diffusion method; conditions: read-out: DIZ; procedure, shortened: as §3
Staphylococcus aureus [12] = assay: Antibacterial activity against Staphylococcus aureus assessed as zone of inhibition at 100 ug/ml after 24 hrs by disc diffusion method; conditions: read-out: DIZ; procedure, shortened: as §3
[13] = tested on: Radical scavenging activity; assay: Antioxidant activity against DPPH free radical scavenging activity at 100 uM after 20 mins by spectrophotometric analysis at pH 7.5
Procedure, shortened: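 DPPH assay: compound solutions at 100 were added to DPPH at 100 in dioxane/methanol and held at ambient temperature for 20 min. Absorbance was read at 517 nm, and the test–control difference was expressed as percent DPPH radical scavenging.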

[14] = Antioxidant activity against nitric oxide scavenging activity at 100 uM after 120 mins by spectrophotometric analysis at pH 7.4
Procedure, shortened: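 Nitric oxide scavenging: test compounds at 100 in dioxane/methanol were incubated at 25 °C for 120 min, with a solvent-only control. At intervals, 0.5 ml samples were mixed with an equal volume of Griess reagent (1% sulfanilamide, 0.1% N-naphthylethylenediamine dihydrochloride, 2% o-phosphoric acid). Absorbance of the azo chromophore was then measured.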

Staphylococcus aureus [15] = assay: Antibacterial activity against Staphylococcus aureus assessed as zone of inhibition at 200 ug/ml after 24 hrs by disc diffusion method; conditions: read-out: DIZ; procedure, shortened: as §3
Bacillus subtilis [16] = assay: Antibacterial activity against Bacillus subtilis assessed as zone of inhibition at 100 ug/ml after 24 hrs by disc diffusion method; conditions: read-out: DIZ; procedure, shortened: as §3
Escherichia coli [17] = assay: Antibacterial activity against Escherichia coli assessed as zone of inhibition at 100 ug/ml after 24 hrs by disc diffusion method; conditions: read-out: DIZ; procedure, shortened: as §3
Escherichia coli [18] = assay: Antibacterial activity against Escherichia coli assessed as zone of inhibition at 200 ug/ml after 24 hrs by disc diffusion method; conditions: read-out: DIZ; procedure, shortened: as §3
Klebsiella pneumoniae [19] = assay: Antibacterial activity against Klebsiella pneumoniae assessed as zone of inhibition at 100 ug/ml after 24 hrs by disc diffusion method; conditions: read-out: DIZ; procedure, shortened: as §3

Row | Structure (SMILES) | zone of inhibition at 200 µg/mL (Curvularia lunata [1]) [mm] | zone of inhibition at 100 µg/mL (Aspergillus niger [2]) [mm] | zone of inhibition at 200 µg/mL (Aspergillus niger [3]) [mm] | MIC (Curvularia lunata [4]) [µg/mL] | zone of inhibition at 100 µg/mL (Curvularia lunata [5]) [mm] | zone of inhibition at 100 µg/mL (Fusarium solani [6]) [mm] | zone of inhibition at 200 µg/mL (Fusarium solani [7]) [mm] | MIC (Aspergillus niger [8]) [µg/mL] | MIC (Fusarium solani [9]) [µg/mL] | zone of inhibition at 200 µg/mL (Klebsiella pneumoniae [10]) [mm] | zone of inhibition at 200 µg/mL (Bacillus subtilis [11]) [mm] | zone of inhibition at 100 µg/mL (Staphylococcus aureus [12]) [mm] | inhibition [13] [%] | inhibition [14] [%] | zone of inhibition at 200 µg/mL (Staphylococcus aureus [15]) [mm] | zone of inhibition at 100 µg/mL (Bacillus subtilis [16]) [mm] | zone of inhibition at 100 µg/mL (Escherichia coli [17]) [mm] | zone of inhibition at 200 µg/mL (Escherichia coli [18]) [mm] | zone of inhibition at 100 µg/mL (Klebsiella pneumoniae [19]) [mm]
1 | CC(=O)N1CCN(c2ccc(OCC3COC(Cn4ccnc4)(c4ccc(Cl)cc4Cl)O3)cc2)CC1 (stereo unspecified) [KETOCONAZOLE] | 44 | 36 | 39 | 6.25 (≈ 11.8 µM) | 41 | 38 | 42 | 6.25 (≈ 11.8 µM) | 12.5 (≈ 23.5 µM) | – | – | – | – | – | – | – | – | – | –
2 | Cc1ccc(-c2nnc(CSC(SCc3nnc(-c4ccc(C)cc4)o3)=C(C#N)C#N)o2)cc1 | 14 | 10 | 11 | – | 13 | 15 | 17 | – | – | 11 | 12 | 10 | 52.5 | 54.3 | 13 | 10 | – | – | –
3 | N#CC(C#N)=C(SCc1nnc(-c2ccc(Cl)cc2)o1)SCc1nnc(-c2ccc(Cl)cc2)o1 | 19 | 14 | 17 | – | 16 | 20 | 22 | – | – | 12 | 16 | 16 | 73.7 | 72.5 | 20 | 13 | 8 | 11 | 8
4 | Cc1ccc(-c2nnc(CSC(SCc3nnc(-c4ccc(C)cc4)s3)=C(C#N)C#N)s2)cc1 | 26 | 18 | 21 | – | 25 | 23 | 25 | – | – | 22 | 24 | 19 | 21.6 | 22.3 | 25 | 19 | 17 | 24 | 18
5 | O=C1O[C@H]([C@@H](O)CO)C(O)=C1O | – | – | – | – | – | – | – | – | – | – | – | – | 95.3 | 94.9 | – | – | – | – | –

— ChEMBL document CHEMBL1759942, “Synthesis and biological activity of 2-(bis((1,3,4-oxadiazolyl/1,3,4-thiadiazolyl)methylthio)methylene)malononitriles” (2011)
